Source: PubChem
Only some compounds are listed: those with a hit (about 4.9% of all), similar ones and a draw of the others.
STAT3 act – activators of IL-6 induced STAT3 signaling. AID 871. activation (% of control), % at 5.6 µM. 190,000 compounds, 0.91% hits. U3A cells, IL-6 STAT3-luciferase reporter, luminescence; 100% = signal with IL-6 EC80 alone;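 active = activation above the screen-wide mean of compound activation plus 3 SD, cut at about 130% in these data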;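 also: 0% = background luminescence of wells with medium and substrate only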
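Material: STAT3-luciferase reporter U3A cells; Probe or stimulus: IL-6 (33 ng/mL); Incubation: compound pre-incubation 1 h before IL-6, then 6 h stimulation at 37 °C; Technique: luminescence from STAT3-driven luciferase reporter; Evaluation: % activation versus median of IL-6-stimulated wells; Controls: IL-6-only high control.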
STAT3 inh – reduces IL-6 driven STAT3 reporter signal; 190,000 compounds, 0.89% hits; AID 862; inhibition, % at 5.5 µM; U3A cells, IL-6 STAT3-luciferase reporter, luminescence; host cell line lacks STAT1;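 active = inhibition above the mean inhibition across all screened compounds plus 3 SD, cut at about 44% in these data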;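 also: 0% = DMSO only wells and 100% = 100 µM nifuroxazide control wells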
APP 5'UTR act – activates APP 5'UTR luciferase reporter. SH-SY5Y APP 5'UTR luciferase reporter, luminescence; zero percent = DMSO vehicle wells. activation, % at 2 µM. 190,000 compounds, 1% hits;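 active = activation above a set limit, based on mean plus 3 SD of controls, cut at about 140% in these data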
STAT1 blocker – inhibitors of IFN-gamma induced STAT1 signaling. NIH 3T3 STAT1-luciferase reporter, luminescence. 200,000 compounds, 0.35% hits. inhibition, % at 5.5 µM;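 active = inhibition above a set limit, the mean inhibition across all tested compounds plus 3 SD, cut at about 34% in these data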;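 also: 0% = IFN-gamma with DMSO and 100% = IFN-gamma with 300 µM nifuroxazide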
STAT1 act – activators of IFN-gamma induced STAT1 signaling | 200,000 compounds, 2.6% hits | NIH 3T3 STAT1-luciferase reporter, luminescence; 100% = IFN-gamma alone, no compound | activation (% of control), % at 5.5 µM;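 active = activation above the screen-wide mean activation plus 3 SD, cut at about 130% in these data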;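 also: raw ratio to IFN-gamma control signal so 100% means no change and 0% no light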
NF-kB expr up – NF-kB expression increase, human neuronal cells; 190,000 compounds, 1.6% hits; NF-kB reporter expression; hits give high values; fold change at 12.5 µM; in the data active = fold change above about 3.3
Numbers without * were called inactive.

Screening COCc1nnc(NC(=O)c2sc3ccccc3c2Cl)s1 returned STAT3 act 95, STAT3 inh 9, APP 5'UTR act 11, STAT1 blocker -1, STAT1 act 101 and NF-kB expr up 1.7.
Nc1c(C(=O)Nc2ccc(Cl)cc2)oc2ccccc12 was read as STAT3 act 173*, STAT3 inh -75, APP 5'UTR act 213*, STAT1 blocker -78, STAT1 act 170* and NF-kB expr up 5.6*.
For O=C(COC(=O)c1cc(-c2cccs2)nc2ccccc12)NC1CCS(=O)(=O)C1 (stereo not drawn) the results were STAT3 act 91, STAT3 inh 20, APP 5'UTR act 6, STAT1 blocker -9, STAT1 act 107 and NF-kB expr up 0.74.
`Brc1ccc(-c2nnc(-c3ccc4c(c3)OCO4)o2)o1` gave STAT3 act 82, STAT3 inh 26, APP 5'UTR act 5, STAT1 blocker -17, STAT1 act 115 and NF-kB expr up 4*.
`Fc1ccccc1CSCc1nc2ccccc2[nH]1` gave STAT3 act 118, STAT3 inh -18, APP 5'UTR act 18, STAT1 blocker -34, STAT1 act 131* and NF-kB expr up 2.3.
`O=C(Nc1ccc(N2CCN(C(=O)c3ccco3)CC2)cc1)c1cccnc1Cl` gave STAT3 act 96, STAT3 inh 9, APP 5'UTR act 11, STAT1 blocker 0, STAT1 act 99 and NF-kB expr up 1.2.
For COc1ccc(S(=O)(=O)N2CCN(Cc3c[nH]c4ccccc34)CC2)cc1 the results were STAT3 act 121, STAT3 inh -15, APP 5'UTR act 11, STAT1 blocker -3, STAT1 act 103 and NF-kB expr up 1.1.
`Cc1ccc(NC(=O)C(=O)N2CCCC2)cc1Cl` gave STAT3 act 93, STAT3 inh 10, APP 5'UTR act 89, STAT1 blocker -53, STAT1 act 148* and NF-kB expr up 3.
Cc1ccnc(N2C(=O)c3cccc4c([N+](=O)[O-])ccc(c34)C2=O)c1 was read as STAT3 act 98, STAT3 inh 9, APP 5'UTR act -37, STAT1 blocker 12, STAT1 act 89 and NF-kB expr up 4.7*.
`O=C(Nc1ccc2ccccc2c1)c1cnccn1` gave STAT3 act 70, STAT3 inh 40, APP 5'UTR act 157*, STAT1 blocker -13, STAT1 act 112 and NF-kB expr up 6.5*.
CN(C)S(=O)(=O)c1ccc(NC(=O)CN2CCCc3ccccc32)cc1 was read as STAT3 act 127, STAT3 inh -32, APP 5'UTR act -19, STAT1 blocker 1, STAT1 act 100 and NF-kB expr up 1.1.
Screening COC(=O)C1=C(C)NC2=C(C(=O)CC(C)(C)C2)C1c1cnn(C)c1C (stereo not drawn) returned STAT3 act 102, STAT3 inh 0, APP 5'UTR act -6, STAT1 blocker -10, STAT1 act 108 and NF-kB expr up 1.4.
Cc1ccc(-c2cnn(-c3cccc(C(F)(F)F)c3)c2N)cc1 was read as STAT3 act 100, STAT3 inh 8, APP 5'UTR act 134, STAT1 blocker -42, STAT1 act 138* and NF-kB expr up 2.4.
For N#CC1=C(N)Oc2cc(N)ccc2C1c1cccnc1 (stereo not drawn) the results were STAT3 act 101, STAT3 inh 2, APP 5'UTR act 17, STAT1 blocker -10, STAT1 act 109 and NF-kB expr up 0.85.
Cc1cc(NC(=O)NC(=O)c2ccc(F)cc2F)n[nH]1 was read as STAT3 act 73, STAT3 inh 34, APP 5'UTR act 89, STAT1 blocker -53, STAT1 act 149* and NF-kB expr up 2.5.
Screening O=C(Nc1cnc2ccccc2c1)c1ccncc1 returned STAT3 act 97, STAT3 inh 8, APP 5'UTR act 133, STAT1 blocker -32, STAT1 act 130* and NF-kB expr up 3.5*.
`Cc1cccc(NC2SC(=O)N(c3ccccc3)C2=O)c1` (stereo not drawn) gave STAT3 act 97, STAT3 inh 9, APP 5'UTR act 43, STAT1 blocker 0, STAT1 act 100 and NF-kB expr up 3.5*.
`Cc1cc(C)nc(SCC(=O)Nc2ccnc3ccccc23)n1` gave STAT3 act 26, STAT3 inh 86*, APP 5'UTR act 5, STAT1 blocker 36*, STAT1 act 66 and NF-kB expr up 0.84.
`CC(C)(C)CC(=O)Nc1nn[nH]n1` gave STAT3 act 99, STAT3 inh -2, APP 5'UTR act -5, STAT1 blocker -2, STAT1 act 102 and NF-kB expr up 0.99.
For Cc1cc(C(=O)Nc2cccc(C(=O)O)c2)c(C)o1 the results were STAT3 act 113, STAT3 inh -17, APP 5'UTR act 12, STAT1 blocker 10, STAT1 act 91 and NF-kB expr up 1.2.
`CCCOc1ccc(-c2cnc(N)s2)cc1` gave STAT3 act 92, STAT3 inh 12, APP 5'UTR act 88, STAT1 blocker -37, STAT1 act 133* and NF-kB expr up 2.2.
`C=CCNc1ncnc2c1cnn2-c1cccc(C)c1` gave STAT3 act 96, STAT3 inh 5, APP 5'UTR act 212*, STAT1 blocker -43, STAT1 act 142* and NF-kB expr up 5*.
For Brc1ccc(-c2csc(N3CCc4ccccc4C3)n2)cc1 the results were STAT3 act 108, STAT3 inh -4, APP 5'UTR act 4, STAT1 blocker -1, STAT1 act 101 and NF-kB expr up 1.1.
Screening CCN(CCO)C(=O)CC1C(=O)NCCN1Cc1c(F)cccc1Cl (stereo not drawn) returned STAT3 act 92, STAT3 inh 13, APP 5'UTR act -4, STAT1 blocker -4, STAT1 act 102 and NF-kB expr up 1.2.
`CCc1cc(C(=O)Nc2ccc(C)cc2Br)cs1` gave STAT3 act 144*, STAT3 inh -48, APP 5'UTR act 126, STAT1 blocker -45, STAT1 act 137* and NF-kB expr up 5.8*.
For Cc1ccc(NC(=O)c2cc(-n3cnnc3)ccc2Cl)cc1 the results were STAT3 act 106, STAT3 inh -5, APP 5'UTR act -7, STAT1 blocker 4, STAT1 act 99 and NF-kB expr up 1.
`Cc1cccnc1NC(=O)Nc1ccc(F)cc1` gave STAT3 act 99, STAT3 inh 4, APP 5'UTR act -2, STAT1 blocker -39, STAT1 act 136* and NF-kB expr up 2.
Screening O=C(NCCc1ccccc1)c1ccccc1F returned STAT3 act 73, STAT3 inh 36, APP 5'UTR act 110, STAT1 blocker -10, STAT1 act 108 and NF-kB expr up 3.3*.
